# Shown is part of a subset that was picked to be rich in hits.
# ROMK mod: modulators of human ROMK potassium channel; Tet-inducible ROMK, thallium flux fluorescence; actives lie on both sides; B-score at 10 µM; hit rate 2% among 130,000;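 active = signal ratio slope over the read window, or its plate-corrected B-score, at least 3 SD from the plate mean, either direction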;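 note: B-score of the F/F0 ratio slope over 7 to 12 s after thallium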
# Target sequence (P48048 whole entry, looked up): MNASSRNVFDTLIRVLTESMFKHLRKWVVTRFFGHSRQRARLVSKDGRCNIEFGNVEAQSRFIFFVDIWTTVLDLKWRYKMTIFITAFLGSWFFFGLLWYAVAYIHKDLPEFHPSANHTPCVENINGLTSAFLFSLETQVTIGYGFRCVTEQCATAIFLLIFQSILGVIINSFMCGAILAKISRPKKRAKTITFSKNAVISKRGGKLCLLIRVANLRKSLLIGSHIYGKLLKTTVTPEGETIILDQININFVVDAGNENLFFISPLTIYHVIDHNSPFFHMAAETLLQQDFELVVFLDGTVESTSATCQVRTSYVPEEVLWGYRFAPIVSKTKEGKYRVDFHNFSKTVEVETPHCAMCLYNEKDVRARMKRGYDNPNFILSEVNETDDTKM
# Biofilm kill mix: mixture kills Candida albicans biofilm cells; C. albicans biofilm persisters + clotrimazole, fluorescence viability; primary screen in compound mixtures of four per well; inhibition, % at 7.6 µM; hit rate 0.02% among 120,000;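 active = inhibition above 30.3% in the primary screen of four-compound pools, then above 30% when the compound was retested; inconclusive = passed the primary limit but could not be retested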;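 note: compounds exposed to preformed 24 h biofilms for 48 h; 0% = untreated biofilm control and 100% = clotrimazole plus chlorhexidine kill blank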
#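 Incubation: 24 h biofilm formation, then 48 h compound exposure, 37 °C | Material: C. albicans biofilms | Buffer or medium: RPMI/MOPS medium, pH 7.0 | Measured by: 2-h Alamar Blue fluorescence, 535/590 nm excitation/emission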
# ROMK hit retest: retested hit modulating human ROMK potassium channel; shares compounds with ROMK mod; ROMK thallium flux, fluorescence ratio; hits give low values; normalized thallium flux (F/F0 slope) at 10 µM; hit rate 54% among 3,000; AID 1917;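 active = Flux at 10 µM at least 3 SD below or above vehicle control mean in one or both replicates; inconclusive = no clear call, values can overlap the other calls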
# * marks the source's active call; other numbers are inactive results; ? = inconclusive; nt = no result shown.
SMILES,ROMK mod,Biofilm kill mix,ROMK hit retest
CC(CC(=O)O)CC(=O)Nc1ccc(Br)cc1 (configuration not stated),nt,19.3,nt
Cc1nn(-c2ccccc2)c(Cl)c1/C=N/NC(=O)c1cccc(S(=O)(=O)N2CCCC2)c1,nt,10.8,nt
CCOC(=O)N/N=C/c1ccc(F)cc1,-0.39,nt,nt
CCOC(=O)Nc1ccc(S(=O)(=O)Nc2cc(C)nc(C)n2)cc1,0.138,nt,nt
N#C/C(=N\O)c1nc2ccccc2[nH]1,0.214,7.8,nt
CN(C)/C=C(\C#N)C(=O)N/N=C/c1ccccc1,0.473,15.3,nt
CCC1(c2ccc(Cl)cc2)NC(=O)N(Cc2ccc(C(=O)OC)cc2)C1=O (configuration not stated),-0.0627,14.9,nt
COc1ccc(S(=O)(=O)N2CCCCC2)cc1C(C)C,nt,nt,0.0529*
CN1\C(=C/C=C/C=C/C=[N+](C)C)C(C)(C)c2ccccc21,-3.59*,23.3,0.0513*
O=C(Nc1ccccc1)c1cc([N+](=O)[O-])ccc1NCc1cccnc1,-1.59,11.9,nt
CCOc1ccc2nc(NC(=O)C(NS(=O)(=O)c3cccc4nsnc34)C(C)C)sc2c1 (configuration not stated),nt,nt,0.0565*
O=C(CCc1ccccc1)c1nnc(-c2ccccc2)o1,-0.136,16.2,nt
O=C(O)c1ccc2c(c1)C1C=CCC1C(c1cc3c(cc1Br)OCO3)N2 (configuration not stated),3.97*,17.9,0.0895
CCOCCCNC(=O)c1cc2sc(Cl)cc2n1CC,3.1*,nt,0.0815
NC(=O)COC(=O)/C=C/c1cccc(Br)c1,0.306,10.2,nt
CNc1ccccc(-c2ccc3ccccc3n2)c1=O,-0.643,7.6,nt
COc1ccc(/C=c2\sc3nc(-c4ccccc4OC)nn3c2=O)c(OC)c1,0.614,nt,nt
CCC(C)NC(=O)c1ccccc1-c1nc2ccccc2[nH]1 (configuration not stated),-0.409,8.5,nt
CCOP(=O)(OCC)C(Nc1ccccc1)c1cccnc1 (configuration not stated),0.11,15.9,nt
CCNC(=S)N/N=C/c1cc(C)n(-c2ccc(Cl)cc2)c1C,3.01*,13.7,0.0844
CN(C)c1nnnn1-c1cccc(Oc2ncc(C(F)(F)F)cc2Cl)c1,-0.867,15.3,nt
COC(=O)N/N=C/c1cc(C)n(-c2ccc(F)cc2)c1C,nt,6.7,nt
COC(=O)N/N=C/c1ccc(-c2ccc(C)c(Cl)c2)o1,nt,22.8,nt
CN(C)C1C(=O)c2ccccc2C1=O,nt,6.7,nt
CCc1ccc(-n2c(C)cc(/C=N/NC(=O)OC)c2C)cc1,-0.288,16.8,nt
SMILES,ROMK mod,Biofilm kill mix,ROMK hit retest
COc1ccc(NC(=O)Cc2c(F)cccc2Cl)c(OC)c1,-0.66,39.4,nt
NC(CO)(CO)COCc1ccccc1,0.629,5.1,nt
COc1ccc(OC)c(CNCCNC(=O)c2ccco2)c1,0.674,nt,nt
Cn1cc(CC(=O)NCCN2CCOCC2)c2ccccc21,0.00994,19.7,nt
CCC(C)(C)NC(=O)CN(CCc1cccc(C)c1)C(=O)c1csnn1,-0.171,13.3,nt
CC(C)C(c1nnnn1Cc1ccc(F)cc1)N1CCN(C2CCCCC2)CC1 (configuration not stated),-4.95*,nt,0.0607*
c1ccc(CC2CCN(C3=Nc4cccc5cccc3c45)CC2)cc1,-4.39*,nt,0.0621*
CCC(=O)N(CCC1(c2ccccc2OC)CCOC(C(C)C)C1)Cc1ccco1 (configuration not stated),nt,21.9,nt
O=C1/C(=C/c2ccc(N3CCOCC3)o2)SC(=Nc2ccccc2)N1CCc1c[nH]c2ccccc12,nt,nt,0.0588*
CC1=CC(C)(C)N=C(Nc2nc(C)c3cc(C)cc(C)c3n2)N1,-3.94*,10.9,0.0489*
CC(C)OC(=O)C1C(=O)CC(C)(O)C(C(=O)OC(C)C)C1c1ccc([N+](=O)[O-])cc1 (configuration not stated),-1.21,14.7,nt
O=C(Nc1ccc2c(c1)nc1n2CCN(C2CCCCC2)C1)NC1CCCCC1,-3.1*,nt,0.0418*
O=C(Cc1ccccc1)NCc1ccc(-n2cccc2)cc1,2.51*,9.7,0.0887
COc1ccc(/C=N/NC(=O)c2cc(C34CC5CC(CC(C5)C3)C4)[nH]n2)cc1OC,nt,14.4,nt
COc1cccc(CN2CCSCC2)c1,1.19,nt,nt
CCCCc1nnc2c(N(C)S(=O)(=O)c3ccccc3)nc3ccccc3n12,nt,15.2,nt
O=C(N/N=C/c1ccc2cccc(OCc3ccccc3)c2n1)c1ccc(Br)cc1,0.901,nt,nt
O=C(CC1Sc2ccccc2NC1=O)NCc1ccc(Cl)cc1 (configuration not stated),-1.01,13.3,nt
CCCCOc1ccc(C(=O)N/N=C/c2ccc(OCCN3CCCCC3)c(OC)c2)cc1,nt,13.4,nt
COc1cccc(-c2noc(-c3ccc(Cl)nc3)n2)c1,-1,19.2,nt
c1cc2c3c(cccc3c1)C(N1CCOCC1)=N2,nt,17.1,nt
COc1ccc(C(=O)/C=C/c2cn(CC(O)CN3CCN(C)CC3)c3ccccc23)cc1OC (configuration not stated),nt,9.5,0.0594*
O=C(C1=NN(c2ccccc2)C2C(=O)N(c3ccccc3)C(=O)C12)c1ccccc1 (configuration not stated),0.903,12.6,nt
CC1CCN(C(=O)C2CCN(S(=O)(=O)c3cc(Cl)ccc3Cl)CC2)CC1,nt,25.8,nt
CCOC(=O)N/N=C/c1ccccc1F,-14.4*,nt,0.0751
SMILES,ROMK mod,Biofilm kill mix,ROMK hit retest
COc1ccc(-n2c(O)c(/C=N/NS(=O)(=O)c3ccc(C)cc3)c3ccccc3c2=O)cc1OC,-5.05*,9.3,?
Cc1c(CCOC(=O)CC23CC4CC(CC(C4)C2)C3)sc[n+]1CC(=O)c1ccccc1,-6.14*,26.0,0.0467*
O=C(Cn1nc(C(=O)O)c2ccccc2c1=O)Nc1ccc2c(c1)C(=O)c1ccccc1C2=O,nt,-4.2,nt
CCOC(=O)CC(NS(=O)(=O)c1ccc(OC)c(C)c1)c1cccc([N+](=O)[O-])c1 (configuration not stated),-0.984,6.7,nt
COc1ccc(C(=S)N2CCN(c3ccccc3C)CC2)cc1,-1.37,8.9,nt
CCc1c(C)c(C#N)c2[nH]c3ccccc3n2c1=S,nt,14.0,nt
O=C(c1ccc(Cl)c(S(=O)(=O)N2CCCCCC2)c1)N1CCN(c2ccccc2O)CC1,-0.0209,-3.2,nt
COc1ccc(C(=O)NCc2ccc(S(N)(=O)=O)cc2)cc1[N+](=O)[O-],-12.9*,13.7,0.0886
CC(C)CCNC(=O)C(CC(C)C)N(Cc1ccc2c(c1)OCO2)C(=O)c1snc(C(N)=O)c1N (configuration not stated),nt,9.6,?
Oc1c(Br)cc(Br)cc1C=Nc1ccc2c(c1)OCO2,3.41*,13.9,0.113*
CCCCC(=O)Nc1ccc(NC(=O)c2ccc([N+](=O)[O-])cc2)cc1OC,0.28,11.6,nt
NC(N)=Nc1nc2ccc(Cl)cc2c(=O)[nH]1,0.238,2.9,nt
CCOC(=O)c1sc(NC(=O)C(C)Sc2nnc(N)s2)nc1C (configuration not stated),-0.128,14.2,nt
CS(=O)(=O)N1N=C(c2ccco2)CC1c1ccc(Cl)cc1Cl (configuration not stated),0.0192,15.5,nt
O=C(Cn1c(CO)nc2ccccc21)Nc1ccccc1Cl,-2.5*,5.4,0.062*
O=S(=O)(N/N=C\c1ccc2c(c1)OCO2)c1ccc(Cl)cc1,-0.174,nt,nt
